A selection: hits, their analogues and other compounds. The true share with any hit is near 1.9%.
SR-BI DiI-HDL act – activators of SR-BI mediated DiI-HDL uptake, primary screen, ldlA[mSR-BI] CHO cells, DiI fluorescence | 3 h; 100 = double the neutral-control signal | activation, % at 12.5 µM | actives 0.096% (n = 320,000) | AID 504775, 2011;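 active means mean replicate activation of at least 60% and every replicate at or above 60%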
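material = CHO ldlA[mSR-BI] cells | medium = Ham's F12 with 0.5% BSA, HEPES 25 mM, pH 7.4 | reagent = fluorescent DiI-HDL, 10 µg/mL final | compound dosing = single-point compound dose | incubation = 3 h, 37 °C | measured by = bottom-read fluorescence, 550/595 nm | measure = HDL uptake via cellular fluorescence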
GRK2 aptamer HTS – compounds blocking aptamer binding on GRK2 – biochemical, human GRK2, bead flow cytometry, HTS, primary screen; FAM-aptamer displacement from GRK2; inhibition of aptamer binding, % at 10 µM; actives 0.59% (n = 330,000); Beta-adrenergic receptor kinase 1 (Homo sapiens), P25098;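 active means inhibition of aptamer binding above 40%, roughly 3 SD of noise, on plates passing a quality check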;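 further: median bead fluorescence of bound FAM aptamer so fluorescent compounds give negative values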
Target sequence (P25098 whole entry, looked up): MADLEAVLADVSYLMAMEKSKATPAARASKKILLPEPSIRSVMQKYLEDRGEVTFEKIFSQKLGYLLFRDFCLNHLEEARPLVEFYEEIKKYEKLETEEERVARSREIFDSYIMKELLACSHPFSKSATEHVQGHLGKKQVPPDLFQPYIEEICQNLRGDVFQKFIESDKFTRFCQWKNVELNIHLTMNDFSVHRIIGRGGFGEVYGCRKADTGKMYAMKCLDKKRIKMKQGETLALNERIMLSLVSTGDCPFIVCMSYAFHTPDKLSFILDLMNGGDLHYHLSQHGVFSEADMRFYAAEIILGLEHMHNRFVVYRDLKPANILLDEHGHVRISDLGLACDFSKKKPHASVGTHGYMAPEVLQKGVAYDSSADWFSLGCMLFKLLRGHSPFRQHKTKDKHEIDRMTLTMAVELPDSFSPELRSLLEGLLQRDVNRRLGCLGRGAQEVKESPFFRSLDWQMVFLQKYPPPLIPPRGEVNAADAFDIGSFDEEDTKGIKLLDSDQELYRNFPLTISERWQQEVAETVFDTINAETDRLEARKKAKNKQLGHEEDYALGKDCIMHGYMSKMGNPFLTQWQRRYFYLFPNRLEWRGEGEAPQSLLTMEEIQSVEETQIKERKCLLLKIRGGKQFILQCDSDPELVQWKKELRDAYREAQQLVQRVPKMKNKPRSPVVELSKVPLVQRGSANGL
SR-BI HDL uptake – inhibitors of SR-BI mediated HDL lipid uptake, primary screen, ldlA[mSR-BI] cells, fluorescence, single point; actives 0.96% (n = 320,000); inhibition, % at 12.5 µM; ldlA[mSR-BI] CHO cells, DiI-HDL uptake fluorescence, 3 h; AID 488896, 2010;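 active means mean replicate inhibition of at least 70% and a set share of replicates each scoring 70 or more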
Rin1 Abl inh – inhibitors of Rin1-Abl protein binding, primary screen, biochemical, TR-FRET. Tyrosine-protein kinase ABL1 (Homo sapiens) + Ras and Rab interactor 1 (Homo sapiens), …. actives 0.4% (n = 360,000). inhibition, % at 7.35 µM; in the data active means inhibition above about 5%, passing the limit was not always enough
Rin1 Abl conf – Rin1-Abl binding inhibitor retest, confirmation, biochemical, TR-FRET | inhibition, % at 7.35 µM | purified proteins | actives 49% (n = 1,300) | shares compounds with Rin1 Abl inh | AID 602124, 2011
GFP quench-1 – GFP fluorescence inhibitors and quenchers, artefact control for Rin1-Abl interaction inhibitor project, biochemical | shares compounds with Rin1 Abl inh | inhibitors/quenchers counterscreen | inhibition, % at 6.75 µM | actives 8.5% (n = 1,300) | AID 602125, 2011;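 further: ABL1-eGFP fusion protein alone without its partner RIN1-SBP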
GFP quench DR – GFP fluorescence inhibitors and quenchers, dose response, artefact control for Rin1-Abl interaction inhibitor project, biochemical. GFP fluorescence interference/quenching counterscreen. 230 tested, under 10 active. IC50, µM. shares compounds with Rin1 Abl inh; call rule not given here;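 further: ABL1-eGFP fusion protein alone without its RIN1 binding partner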
GFP quench-2 – GFP fluorescence inhibitors and quenchers, late-stage follow-up, artefact control for Rin1-Abl interaction inhibitor project, biochemical, dose response | shares compounds with Rin1 Abl inh | GFP fluorescence quenching counterscreen | IC50, µM | 25 tested, under 10 active | AID 602397, 2012; call rule not given here
Of the large screens only hits and unclear results are named; the others gave an inactive call (follow-up assays come after a bar, where shown). Unless noted, no stated cut-off is given here; in the data, active means inhibition above about 6.5%; inactive means the rest.

COc1ccc(CNC(=O)c2cccc3c(-c4cnn(C)c4)coc23)cc1OC	Rin1 Abl inh 11.7 (no result: SR-BI DiI-HDL act, GRK2 aptamer HTS, SR-BI HDL uptake) | Rin1 Abl conf inactive | GFP quench-1 inactive
CC(=O)N1CCN(CC(O)COc2ccc(S(=O)(=O)N3CCOCC3)cc2)CC1 (stereo not drawn)	none
CCCNC(=O)c1cc2c3ccccc3n(C)c2s1	none
Cc1[nH][nH]c(=O)c1C(c1ccc(-c2cccc(Cl)c2)o1)c1c(C)[nH][nH]c1=O	Rin1 Abl inh 7.9 | Rin1 Abl conf 8.5 | GFP quench-1 inactive
CC12CCC(C(=O)N(c3nccs3)C1=O)C2(C)C (stereo not drawn)	none (no result: GRK2 aptamer HTS)
CCCS(=O)(=O)NC(=O)C1(C)CCCN(C(=O)c2ccc(F)c(Cl)c2)C1 (stereo not drawn)	Rin1 Abl inh 17 (no result: SR-BI DiI-HDL act, GRK2 aptamer HTS, SR-BI HDL uptake) | Rin1 Abl conf inactive | GFP quench-1 inactive
Cc1ccc(NC(=O)CSc2nnc(-c3cccnc3)n2-c2ccc(C)cc2)cc1	Rin1 Abl inh 11 | Rin1 Abl conf 11 | GFP quench-1 inactive
CC(=O)Nc1ccc(NC(=O)C2CCN(C(=O)c3cccs3)CC2)cc1	Rin1 Abl inh 47 | Rin1 Abl conf 71 | GFP quench-1 inactive | GFP quench DR inactive | GFP quench-2 inactive
Cc1ccc(-n2c(SCC(=O)NCc3ccco3)nnc2-c2cccnc2)cc1	Rin1 Abl inh 7.4 | Rin1 Abl conf 8.4 | GFP quench-1 inactive
COCCNC(=O)c1cc2c3ccccc3n(C)c2s1	Rin1 Abl inh 31.2 | Rin1 Abl conf 22.1 | GFP quench-1 inactive | GFP quench DR inactive
CCC(=O)Nc1ccc(-c2nnc(SCC(=O)Nc3nccs3)n2C)cc1	Rin1 Abl inh 7.2 | Rin1 Abl conf inactive | GFP quench-1 inactive
O=C(NCCS(=O)(=O)N1CCN(c2ccccc2)CC1)C1CCCCC1	none (no result: SR-BI DiI-HDL act, GRK2 aptamer HTS, SR-BI HDL uptake)
Cc1ccc(-c2ccc3c(c2)O[C@H](CN(C)Cc2cncnc2)[C@@H](C)CN([C@H](C)CO)S3(=O)=O)cc1	none (no result: SR-BI DiI-HDL act, GRK2 aptamer HTS, SR-BI HDL uptake)
CSc1ccc(NC(=O)N2CCC(C(=O)c3ccc(F)cc3)CC2)cc1	Rin1 Abl inh 7.4 | Rin1 Abl conf inactive | GFP quench-1 inactive
CC(NC(=O)c1ccc(F)cc1F)C1CC2CCC1C2 (stereo not drawn)	Rin1 Abl inh 8.1 | Rin1 Abl conf inactive | GFP quench-1 inactive
O=S(=O)(c1cccc(-n2cnnn2)c1)N1CCOCC1	Rin1 Abl inh 8.9 | Rin1 Abl conf inactive | GFP quench-1 inactive
NC(=O)c1ccsc1NC(=O)COC(=O)Cc1ccccc1[N+](=O)[O-]	none (no result: SR-BI DiI-HDL act, GRK2 aptamer HTS, SR-BI HDL uptake)
CCOc1ccc2nc(N(CCN(C)C)C(=O)c3cc4ccccc4cc3OC)sc2c1	Rin1 Abl inh 17 | Rin1 Abl conf 17 | GFP quench-1 inactive | GFP quench DR inactive
Cc1ccc(CS/C(Nc2ccccc2C)=C(\C#N)C(=O)NCc2ccco2)c(C)c1	Rin1 Abl inh 25.7 | Rin1 Abl conf inactive | GFP quench-1 inactive
COc1ccc(OC)c(NC(=O)COc2ccc(S(=O)(=O)NC(C)C)cc2)c1	Rin1 Abl inh 7.4 | Rin1 Abl conf inactive | GFP quench-1 inactive
CC(C)c1ccc(NC(=O)C2C3C=CC(CC3)C2C(=O)O)cc1 (stereo not drawn)	none
Cc1cc(Br)ccc1NC(=O)CSc1nnc(CN2CCOCC2)n1C	Rin1 Abl inh 10.0 (no result: SR-BI DiI-HDL act, SR-BI HDL uptake) | Rin1 Abl conf inactive | GFP quench-1 inactive
O=C(NCc1ccccc1)c1cc(C2CCCN(S(=O)(=O)c3ccccc3)C2)on1 (stereo not drawn)	none (no result: SR-BI DiI-HDL act, GRK2 aptamer HTS, SR-BI HDL uptake)
Cc1ccc(-c2nnc(SCC(=O)Nc3nccs3)n2N)cc1	Rin1 Abl inh 8.0 | Rin1 Abl conf 9.9 | GFP quench-1 inactive

High-throughput results deposited in PubChem BioAssay by several laboratories.
